Assays:
[1] = Antiproliferative activity against human FM3 cells after 72 hrs by MTT reduction assay; assay type: functional, cell-based
Procedure, shortened: (§1)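 MTT reduction assay; adherent lines left to adhere overnight, suspension lines (HL-60, K562) seeded on the day. […] Incubation was 72 h at 37°C, with MTT added for the last 4 h. OD read at 545 nm (reference 690 nm). IC50 from 100(A0-A)/A0=50; means ± SD of 3 independent experiments.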

[2] = system: HCT-116; assay: Antiproliferative activity against human HCT116 cells after 72 hrs by MTT reduction assay; assay type: functional, cell-based; details: HCT-116, 72 h
Procedure, shortened: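 MTT reduction assay; adherent lines left to adhere overnight, suspension lines (HL-60, K562) seeded on the day. Incubation was 72 h at 37°C, with MTT added for the last 4 h.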

[3] = system: HeLa; assay: Antiproliferative activity against human HeLa cells after 72 hrs by MTT reduction assay; assay type: functional, cell-based; procedure, shortened: as §1
[4] = system: SK-BR-3; assay: Antiproliferative activity against human SKBR3 cells after 72 hrs by MTT reduction assay; assay type: functional, cell-based; details: SK-BR-3, 72 h; procedure, shortened: as §1
[5] = system: K562; assay: Antiproliferative activity against human K562 cells after 72 hrs by MTT reduction assay; assay type: functional, cell-based; details: K562, 72 h; procedure, shortened: as §1
[6] = system: PBMC; assay: Induction of apoptosis in human PBMC assessed as late apoptotic cells at 150 ug/ml after 24 hrs by propidium iodide staining-based flow cytometric method (reference value: 0.6%); assay type: cell-based
[7] = system: PBMC; assay: Induction of apoptosis in human PBMC assessed as early apoptotic cells at 400 ug/ml after 24 hrs by propidium iodide staining-based flow cytometric method (reference value: 0.1%); assay type: cell-based
[8] = system: PBMC; assay: Induction of apoptosis in human PBMC assessed as late apoptotic cells at 400 ug/ml after 24 hrs by propidium iodide staining-based flow cytometric method (reference value: 0.6%); assay type: cell-based
[9] = system: PBMC; assay: Induction of apoptosis in human PBMC assessed as early apoptotic cells at 500 ug/ml after 24 hrs by propidium iodide staining-based flow cytometric method (reference value: 0.1%); assay type: cell-based
[10] = system: B16-F1; assay: Induction of apoptosis in mouse B16-F1 cells assessed as late apoptotic cells at 283.90 uM after 48 hrs by propidium iodide staining-based flow cytometric method (reference value: 0.5%); assay type: functional
[11] = system: B16-F1; assay: Induction of apoptosis in mouse B16-F1 cells assessed as early apoptotic cells at 283.90 uM after 72 hrs by propidium iodide staining-based flow cytometric method (reference value: 0.4%); assay type: functional
[12] = system: B16-F1; assay: Induction of apoptosis in mouse B16-F1 cells assessed as necrotic cells at 283.90 uM after 72 hrs by propidium iodide staining-based flow cytometric method (reference value: 2.5%); assay type: functional
[13] = system: Mus musculus; assay: In vivo induction of tumor-reactive immune response in C57BL/6 mouse allografted with mouse B16-F1 cells assessed as splenocyte-mediated NK-sensitive mouse YAC-1 cell lysis at 300 ug, ip administered every other day up to day 29 measured on day 29 post last dose by flow cytometric method (reference value: 1.2 to 1.7); assay type: functional
Procedure, shortened: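 Male C57BL/6 mice (6-8 wk) were injected sc in the right flank with 10⁵ B16.F1 cells in PBS on day 0. From day 11, when tumors were palpable, they received ip doses in 200 µL PBS every other day (8 doses; 5 mice/group). On day 29, splenocytes were co-cultured unstimulated with targets at E:T 100:1 for 6 h at 37°C. CD107a/b MFI was read by flow cytometry, 2 mice/group tested individually.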

Work on `C/C=C1/[C@H](O[C@@H]2O[C@H](CO)[C@@H](O)[C@H](O)[C@H]2O)OC=C(C(=O)OC)[C@H]1CC(=O)OCCc1ccc(O)c(O)c1` [OLEUROPEIN] yielded an IC50 [1] of 269 to 275 µM, an IC50 [2] of 182 to 185 µM and an IC50 [3] of 265 to 276 µM. It also gave an IC50 [4] of 160 µM, an IC50 [5] of 64.7 µM and an Activity [6] of 1.5%. The Activity [7] was 1.6%, the Activity [8] was 3% and the Activity [9] was 3.1%. The Activity [10] was 9.8%, the Activity [11] was 22.5% and the Activity [12] was 21.8%. The Flu intensity [13] was 2.3 - 2.7.

From ChEMBL document CHEMBL4130342, “New semi-synthetic analogs of oleuropein show improved anticancer activity in vitro and in vivo” (Eur J Med Chem, 2017)
